Experimental data gathered from unrelated publications.
Protocols differ between the studies behind these lines.
RPS6KA2: Ribosomal protein S6 kinase alpha-2 (RPS6KA2, Homo sapiens, UniProt Q15349)
RPS6KA2 N-terminal kinase domain: Ribosomal protein S6 kinase alpha-2, N-terminal kinase domain (RPS6KA2, Homo sapiens, UniProt Q15349)
RPS6KA2 C-terminal kinase domain: Ribosomal protein S6 kinase alpha-2, C-terminal kinase domain (RPS6KA2, Homo sapiens, UniProt Q15349)

CNCc1ccc(-c2cc(-c3nc(-c4ccc(S(=O)(=O)C(C)C)cc4)cnc3N)on2)cc1 — inhibition (RPS6KA2; enzyme activity; inhibitor; 2 µM): 49%
CCS(=O)(=O)c1cc2cc(C[C@](O)(CC(C)(C)c3ccc(F)cc3C(N)=O)C(F)(F)F)[nH]c2cn1 — remaining binding (RPS6KA2 N-terminal kinase domain; cell-free assay; competition with immobilised ligand; 1 µM): 100%
Cc1ccc(Nc2nccc(N(C)c3ccc4c(C)n(C)nc4c3)n2)cc1S(N)(=O)=O — inhibition (RPS6KA2; enzyme activity; inhibitor; 10 µM): 64%
COc1cc(Cl)c(C(=O)N[C@@H](CN[C@H]2CC[C@@H](N)CC2)Cc2ccc(C#N)cc2)cc1-c1ccc(CN[C@H](C)c2ccc(C)cc2)o1 — remaining activity (RPS6KA2; enzyme activity; inhibitor; 1 µM): 106%
Cn1cc(Cl)c2c(Oc3c(F)cc(Nc4cc(Cl)nc(N)n4)cc3F)ccnc21 — remaining binding (RPS6KA2 N-terminal kinase domain; cell-free assay; competition with immobilised ligand; 0.1 µM): 95%
Cc1ccc(C(=O)Nc2ccc(CN3CCN(C)CC3)c(C(F)(F)F)c2)cc1C#Cc1cnc2cccnn12 — remaining activity (RPS6KA2; enzyme activity; inhibitor; 23.5 nM): 100%
Cc1ccc(NC(=O)c2ccc(C)c(C(F)(F)F)c2)cc1C#Cc1nn(C2CCC(O)CC2)c2ncnc(N)c12 (stereo not shown) — remaining signal (RPS6KA2; cell-free assay; 10 µM): 38%
CC(C)(C)c1nc2c(s1)c1nc(N)ncc1c1ccc(NS(=O)(=O)c3c(F)cccc3F)c(F)c12 — remaining activity (RPS6KA2; enzyme activity; inhibitor; radiometric; 1 µM): 84%
Nc1ncnc2occ(-c3ccc(NC(=O)Nc4cc(C(F)(F)F)ccc4F)cc3)c12 — remaining signal (RPS6KA2 C-terminal kinase domain; cell-free assay; inhibitor; 20 µM): 2.3%
N[C@H]1CCN(c2nccc(-c3cnn4ncccc34)n2)C1 — remaining binding (RPS6KA2 C-terminal kinase domain; binding; competition with immobilised ligand; 1 µM): 91%
CCN(CC)c1ccc(C2=NNC(=O)CC2C)cc1[N+](=O)[O-] (stereo not shown) — remaining activity (RPS6KA2; enzyme activity; inhibitor; 10 µM): 98%
CN(C)c1nccc(-c2cnn3ncccc23)n1 — remaining binding (RPS6KA2 C-terminal kinase domain; binding; competition with immobilised ligand; 1 µM): 100%
CO[C@@H](C)c1c(Nc2ccc([C@H](N(C)C(=O)C3CCS(=O)(=O)CC3)C(F)(F)F)cc2)cnc2cc(Cl)nn12 — remaining binding (RPS6KA2 C-terminal kinase domain; cell-free assay; competition with immobilised ligand; 1 µM): 79%
Cc1cnn2ncc(-c3ccnc(N(C)C)n3)c2c1 — remaining binding (RPS6KA2 N-terminal kinase domain; binding; competition with immobilised ligand; 1 µM): 85%
COc1cc2ncnc(Nc3ccc(Oc4ccccc4)cc3C)c2cc1OC — inhibition (RPS6KA2; enzyme activity; inhibitor; 1 µM): 3%
O=c1nc(-c2ccccn2)sc2ccccc12 — remaining binding (RPS6KA2 N-terminal kinase domain; binding; competition with immobilised ligand; 1 µM): 100%
CN(C)c1ncc(F)c(-c2cnn3ncccc23)n1 — remaining binding (RPS6KA2 N-terminal kinase domain; binding; competition with immobilised ligand; 1 µM): 100%
C[C@@H]1CN(c2cc(-c3n[nH]c4ccc(OC5(C)CC5)cc34)ncn2)C[C@H](C)O1 — remaining binding (RPS6KA2 C-terminal kinase domain; cell-free assay; competition with immobilised ligand; 0.1 µM): 100%
CN(c1nccc(-c2cnn3ncccc23)n1)C1CC1 — remaining binding (RPS6KA2 N-terminal kinase domain; binding; competition with immobilised ligand; 1 µM): 99%
O=C(O)[C@@H]1[C@@H](Cn2nnc3ccccc3c2=O)CC[C@H]1C(=O)c1ccc(OCCC2CCOCC2)cc1 — remaining binding (RPS6KA2 C-terminal kinase domain; cell-free assay; competition with immobilised ligand; 1 µM): 100%
C[C@H]1CCN(c2nccc(-c3cnn4ncccc34)n2)C1 — remaining binding (RPS6KA2 C-terminal kinase domain; binding; competition with immobilised ligand; 1 µM): 100%
CNC(=O)c1ccc(Nc2ncc(C(F)(F)F)c(NCc3nccnc3N(C)S(C)(=O)=O)n2)cc1 — remaining binding (RPS6KA2 C-terminal kinase domain; cell-free assay; competition with immobilised ligand; 0.1 µM): 61%
CCCS(=O)(=O)Nc1ccc(F)c(C(=O)c2c[nH]c3ncc(-c4ccc(Cl)cc4)cc23)c1F — inhibition (RPS6KA2; enzyme activity; inhibitor; 1 µM): < 10%
COc1ccc2c(O[C@@H]3C[C@H]4C(=O)N[C@]5(C(=O)O)CC5/C=C\CCCCC[C@H](NC(=O)OC5CCCC5)C(=O)N4C3)cc(-c3csc(NC(=O)C(C)C)n3)nc2c1C (stereo partly shown) — remaining binding (RPS6KA2 N-terminal kinase domain; cell-free assay; competition with immobilised ligand; 1 µM): 100%
c1cnn2ncc(-c3ccnc(N4CCC45COC5)n3)c2c1 — remaining binding (RPS6KA2 N-terminal kinase domain; binding; competition with immobilised ligand; 1 µM): 95%
